The subject of data set [1] is Mus musculus. As to the kind of experiment: Decrease in serum iron level in C57BL/6 mouse at 100 nmol, sc after 24 hrs by colorimetric analysis. The class given is functional, organism-based. The essentials:
(§1)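 C57BL/6 mice on NIH 31 diet (iron 336 mg/kg). Single subcutaneous injection of 50, 100 or 200 nmoles peptide in 100 μL PBS; controls received PBS alone. Killed at 24 h, serum from cardiac blood. Serum iron by colorimetric assay (microplate, 50 μL serum). Percent decrease versus mean of PBS-injected mice.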

Data set [2] has as its system Plasma. Briefly: Metabolic stability in mouse plasma at 25 uM by LC/MS analysis. The class given is ADME, cell-free. The essentials: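 Peptide from 10 mM DMSO stock added to fresh mouse plasma (final 25 μM), incubated at 37 °C. Samples (10 μL) taken at time-points and diluted into DMSO/ACN 1:1 with 0.1% TFA. Centrifuged 13000 rpm, 10 min. Supernatant analysed by triple-quadrupole LC/MS with NM4A-Me peptide as internal standard.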

For data set [3], the target named is T1, Ferroportin (Homo sapiens, UniProt Q9NP59).
T1 sequence (Q9NP59 whole entry): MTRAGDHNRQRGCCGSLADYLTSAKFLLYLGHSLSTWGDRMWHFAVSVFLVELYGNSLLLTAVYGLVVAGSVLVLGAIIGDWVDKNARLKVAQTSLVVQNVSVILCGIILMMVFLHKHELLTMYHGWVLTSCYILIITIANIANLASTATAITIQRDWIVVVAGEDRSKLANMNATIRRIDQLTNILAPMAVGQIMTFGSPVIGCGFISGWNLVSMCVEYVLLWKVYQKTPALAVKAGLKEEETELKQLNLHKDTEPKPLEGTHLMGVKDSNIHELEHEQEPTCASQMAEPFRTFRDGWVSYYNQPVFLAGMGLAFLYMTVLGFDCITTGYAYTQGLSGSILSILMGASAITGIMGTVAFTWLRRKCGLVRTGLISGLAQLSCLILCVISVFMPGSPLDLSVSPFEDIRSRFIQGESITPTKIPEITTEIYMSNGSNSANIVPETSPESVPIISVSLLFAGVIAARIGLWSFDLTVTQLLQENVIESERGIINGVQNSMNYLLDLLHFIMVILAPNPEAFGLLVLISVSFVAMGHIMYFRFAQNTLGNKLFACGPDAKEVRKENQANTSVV
Briefly: Agonist activity at GFP-fused human FPN transfected in HEK293 cells assessed as protein degradation after 24 hrs by flow cytometric analysis. In kind it is cell-based. The essentials:
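HEK293:TREX-Fpn-GFP cells (human ferroportin-GFP, doxycycline-inducible) plated on poly-D-lysine with 20 μM FAC, induced with 500 ng/mL doxycycline for 24 h, washed, then peptide-treated 24 h. Green fluorescence read by flow cytometry at 1 × 10^6 cells/mL, gated against uninduced cells. Activity expressed as fraction of hep25: 1 − [(Fx − Fhep25)/(Funtreated − Fhep25)]. 3–6 independent repeats.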
On the technique in general: A flow cytometer gives signals particle by particle.

The subject of data set [4] is Mus musculus. As to the kind of experiment: Decrease in serum iron level in C57BL/6 mouse at 50 to 200 nmol, sc after 24 hrs by colorimetric analysis. The class given is functional, organism-based. The essentials:
as §1

The subject of data set [5] is Mus musculus. As to the kind of experiment: Decrease in serum iron level in C57BL/6 mouse at 50 to 100 nmol, sc after 24 hrs by colorimetric analysis. In kind it is functional, organism-based. As to conditions: in the assay text read “50 to 200 nmol” for “50 to 100 nmol”. The essentials:
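C57BL/6 mice on NIH 31 diet (iron 336 mg/kg) received 50, 100 or 200 nmoles peptide in 100 μL PBS sc, or PBS alone. Killed at 24 h, serum from cardiac puncture. Serum iron measured by microplate colorimetric assay using 50 μL serum. Reported as % decrease versus mean of PBS-injected mice.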

Data set [6] is described as follows: Half life in cynomolgus monkey. The settings on record: in vivo. In kind it is ADME, organism-based, Macaca fascicularis.
In data set [7] the test system is Mus musculus. As to the kind of experiment: Decrease in serum iron level in C57BL/6 mouse at 50 nmol, sc after 24 hrs by colorimetric analysis. The class given is functional, organism-based. The procedure, abridged: as §1

Activity calls are given as the source filed them. Starred links: 1 amine or outer side, 2 acyl side, 3 side chain; linkers in the order of their positions; H or OH if unused. Positions of bridges follow the written chain, without caps; N, C: chain ends. Residues, ends and D or L forms follow the SMILES beside them. *: point of attachment. Propanoyl(3,3-Ph2) = O=C(CC(c1ccccc1)c1ccccc1)*; X1 = CCCCCCCCCCCCCCCC(=O)NCCOCCOCCN*; mXylylene = c1cc(C[*:1])cc(C[*:2])c1

We go through 5 compounds from ChEMBL document CHEMBL3621052, “Small cyclic agonists of iron regulatory hormone hepcidin” (Bioorg Med Chem Lett, 2015).

Take `CCCCCCCCCCCCCCCCNC(=O)CN(CC(N)=O)C(=O)CCCCCNC(=O)C[C@H](Cc1ccccc1)NC(=O)[C@H](CCCNC(=N)N)NC(=O)[C@H](CS)NC(=O)[C@H](CCCNC(=N)N)NC(=O)C[C@@H]1CCCN1C(=O)[C@@H](NC(=O)[C@H](Cc1c[nH]cn1)NC(=O)[C@@H](NC(=O)CNCC(=O)O)[C@@H](C)O)C(c1ccccc1)c1ccccc1`: the result in data set [1] was Active. Moreover, the Stability result in data set [2] is “Stable”.

Regarding `N=C(N)NCCC[C@@H]1NC(=O)[C@@H](NC(=O)CC(c2ccccc2)c2ccccc2)CSCc2cccc(c2)CSC[C@@H](C(N)=O)NC(=O)[C@H](Cc2ccccc2)NC(=O)[C@H](CCCNC(=N)N)NC(=O)[C@H](CS)NC1=O` ({Propanoyl(3,3-Ph2)}-CRCRFC-NH2; linker 1-6 via mXylylene), the EC50 in data set [3] came out at 104 nM. In addition, in data set [4], the outcome was inactive.

As for `CCCCCCCCCCCCCCCCNC(=O)CN(CC(N)=O)C(=O)CCCCCNC(=O)[C@@H]1CSCc2cccc(c2)CSC[C@H](NC(C)=O)C(=O)N[C@@H](C(c2ccccc2)c2ccccc2)C(=O)N2CCC[C@H]2C(=O)N[C@@H](CCCNC(=N)N)C(=O)N[C@@H](CS)C(=O)N[C@@H](CCCNC(=N)N)C(=O)N[C@@H](Cc2ccccc2)C(=O)N1`, the EC50 in data set [3] came to 44.2 nM. Moreover, the result in data set [5] was inactive.

The compound `CC[C@H](C)[C@@H]1NC(=O)[C@@H](NC(=O)[C@@H](NC(=O)[C@@H]2CCCN2C(=O)[C@H](Cc2ccccc2)NC(=O)[C@H](Cc2c[nH]cn2)NC(=O)[C@@H](NC(=O)[C@@H](N)CC(=O)O)[C@@H](C)O)[C@@H](C)CC)CSSC[C@@H](C(=O)N[C@@H](CCCCN)C(=O)N[C@H](C(=O)O)[C@@H](C)O)NC(=O)[C@@H]2CSSC[C@@H]3NC(=O)[C@@H]4CSSC[C@H](NC(=O)[C@H](Cc5ccccc5)NC1=O)C(=O)N[C@@H](CSSC[C@H](NC(=O)[C@H](CCCCN)NC(=O)[C@H](CO)NC(=O)[C@H](CCCNC(=N)N)NC(=O)[C@H](Cc1c[nH]cn1)NC3=O)C(=O)NCC(=O)N[C@@H](CCSC)C(=O)N2)C(=O)NCC(=O)N4` registered a half-life in data set [6] of less than 2.5 min.

Consider `CCCCCCCCCCCCCCCC(=O)NCCOCCOCCNC(=O)[C@@H]1CSCc2cccc(c2)CSC[C@H](NC(=O)CC(c2ccccc2)c2ccccc2)C(=O)N[C@@H](CCCNC(=N)N)C(=O)N[C@@H](CS)C(=O)N[C@@H](CCCNC(=N)N)C(=O)N[C@@H](Cc2ccccc2)C(=O)N1` ({Propanoyl(3,3-Ph2)}-CRCRFC-X1; linker 1-6 via mXylylene), for which the outcome in data set [7] was inactive. Further, in data set [3], the EC50 stood at 52.3 nM. The Stability entry in data set [2] is recorded as “Stable”.

By EC50 is commonly meant the midpoint of the concentration-response curve. By half-life is commonly meant the time needed for the level to fall by half in the phase considered.
